Reference: ChEMBL document CHEMBL4184225, “Discovery of selective 2,4-diaminoquinazoline toll-like receptor 7 (TLR 7) agonists” (Bioorg Med Chem Lett, 2018)

Columns and labels:
[1] = Tmax in Sprague-Dawley rat at 10 mg/kg, po; assay type: ADME, organism-based; settings: in vivo
Summary of the method: (§1)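 Healthy male Sprague-Dawley rats given a single oral dose of 10 mg/kg. Portal vein plasma, systemic plasma and liver sampled. Cmax and Tmax determined, and AUC over 0–last. Liver/plasma ratio calculated from AUC(0-last).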

[2] = Cmax in Sprague-Dawley rat plasma at 10 mg/kg, po; assay type: ADME, organism-based; set-up: dose 10 mg/kg, route oral; summary of the method: as §1
[3] = Cmax in Sprague-Dawley rat liver at 10 mg/kg, po
[4] = AUClast in Sprague-Dawley rat plasma at 10 mg/kg, po; assay type: ADME, organism-based; set-up: dose 10 mg/kg, time 0 - last, route oral; summary of the method: as §1
[5] = AUClast in Sprague-Dawley rat liver at 10 mg/kg, po; assay type: ADME, organism-based; settings: in vivo; summary of the method: as §1
[6] = Plasma clearance in Sprague-Dawley rat at 2.5 mg/kg, iv; assay type: ADME, organism-based
[7] = Cmax in Sprague-Dawley rat portal vein at 10 mg/kg, po; assay type: ADME, organism-based; set-up: dose 10 mg/kg, route oral; summary of the method: as §1
[8] = Oral bioavailability in Sprague-Dawley rat at 10 mg/kg; assay type: ADME, organism-based; settings: in vivo
[9] = Metabolic stability in rat liver microsomes assessed as drug metabolism after 15 mins at 1 uM
[10] = Ratio of AUClast in liver to AUClast in plasma of Sprague-Dawley rat at 10 mg/kg, po; assay type: ADME, organism-based; settings: liver and plasma; summary of the method: as §1
[11] = AUClast in Sprague-Dawley rat portal vein at 10 mg/kg, po; assay type: ADME, organism-based; set-up: dose 10 mg/kg, time 0 - last, route oral; summary of the method: as §1
[12] = Metabolic stability in human liver microsomes assessed as drug metabolism after 15 mins at 1 uM; assay type: ADME, microsome; settings: read-out: Drug metabolism
Summary of the method: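 Compound at 1µM incubated with liver microsomes of the stated species. Percent of compound metabolized after 15 min.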

[13] = biological target: T1, Toll-like receptor 7 (Homo sapiens) (UniProt Q9NYK1); assay: Agonist activity at human TLR7 expressed in HEK293 cells assessed as induction of receptor activation incubated for 6 hrs by NF-kappaB-luciferase reporter gene assay; assay type: cell-based
T1 sequence (whole entry): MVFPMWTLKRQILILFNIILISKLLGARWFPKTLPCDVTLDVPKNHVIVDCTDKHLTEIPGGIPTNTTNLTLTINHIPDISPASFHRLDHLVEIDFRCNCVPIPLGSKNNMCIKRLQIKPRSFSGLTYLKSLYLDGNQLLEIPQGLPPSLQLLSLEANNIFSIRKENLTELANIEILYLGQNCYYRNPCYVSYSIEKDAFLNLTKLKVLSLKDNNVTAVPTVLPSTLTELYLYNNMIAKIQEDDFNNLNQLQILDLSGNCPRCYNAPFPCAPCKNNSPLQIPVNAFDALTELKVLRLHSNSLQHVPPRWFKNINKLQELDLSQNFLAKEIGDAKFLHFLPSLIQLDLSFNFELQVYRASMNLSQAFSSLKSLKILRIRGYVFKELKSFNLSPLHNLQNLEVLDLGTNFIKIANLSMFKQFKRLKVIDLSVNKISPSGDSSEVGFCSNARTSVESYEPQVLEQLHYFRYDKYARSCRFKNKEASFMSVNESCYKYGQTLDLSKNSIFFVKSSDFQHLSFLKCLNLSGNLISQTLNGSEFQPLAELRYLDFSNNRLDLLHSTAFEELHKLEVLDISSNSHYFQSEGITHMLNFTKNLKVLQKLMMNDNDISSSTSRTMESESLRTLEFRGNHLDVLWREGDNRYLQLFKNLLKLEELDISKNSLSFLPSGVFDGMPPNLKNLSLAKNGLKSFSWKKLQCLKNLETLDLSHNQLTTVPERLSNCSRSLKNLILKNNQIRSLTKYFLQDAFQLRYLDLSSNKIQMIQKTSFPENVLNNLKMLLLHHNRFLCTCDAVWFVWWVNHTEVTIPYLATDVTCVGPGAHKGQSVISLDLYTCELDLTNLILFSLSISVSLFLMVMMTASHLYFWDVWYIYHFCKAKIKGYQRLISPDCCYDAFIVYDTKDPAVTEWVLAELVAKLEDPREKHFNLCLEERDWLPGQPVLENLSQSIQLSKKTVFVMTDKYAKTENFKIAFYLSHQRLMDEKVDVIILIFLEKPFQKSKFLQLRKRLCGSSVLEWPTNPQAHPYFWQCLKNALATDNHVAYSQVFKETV
Summary of the method: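 HEK293 cells transiently transfected overnight with CMV-TLR7 (wild type or dLRR2 mutant) plus NFκB-luc plasmids. Seeded at 1.67 x 10^5 cells/mL onto compound in 4% DMSO (stock), 6 h at 37°C, 5% CO2, luciferase readout. Quadruplicate dose-response. LEC is the concentration giving an effect at least two-fold above assay SD. Values averaged over independent experiments where repeated.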

Cytochrome P450 3A4 = Cytochrome P450 3A4 (Homo sapiens, UniProt P08684); assay: Inhibition of CYP3A4 (unknown origin); assay type: ADME
Cytochrome P450 2C8 = biological target: T2, Cytochrome P450 2C8 (Homo sapiens, UniProt P10632); assay: Inhibition of CYP2C8 (unknown origin); assay type: ADME
T2 sequence (P10632 whole entry): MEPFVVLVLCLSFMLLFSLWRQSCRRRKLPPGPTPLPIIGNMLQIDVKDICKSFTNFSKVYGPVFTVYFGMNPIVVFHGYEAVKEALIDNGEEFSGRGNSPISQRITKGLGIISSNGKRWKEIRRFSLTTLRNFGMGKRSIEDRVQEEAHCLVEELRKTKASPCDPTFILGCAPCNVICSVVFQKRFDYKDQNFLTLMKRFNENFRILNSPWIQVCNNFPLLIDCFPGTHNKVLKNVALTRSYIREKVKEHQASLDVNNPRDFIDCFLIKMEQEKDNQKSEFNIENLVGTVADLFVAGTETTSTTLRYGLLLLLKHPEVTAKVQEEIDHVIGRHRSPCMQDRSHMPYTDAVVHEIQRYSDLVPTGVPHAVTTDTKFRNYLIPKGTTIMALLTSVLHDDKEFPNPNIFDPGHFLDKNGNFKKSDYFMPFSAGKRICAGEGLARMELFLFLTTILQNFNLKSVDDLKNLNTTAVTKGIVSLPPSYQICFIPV

Cytochrome P450 2D6 = Cytochrome P450 2D6 (Homo sapiens, UniProt P10635); assay: Inhibition of CYP2D6 (unknown origin); assay type: ADME
Homo sapiens = species: Homo sapiens; assay: Selectivity index, ratio of MEC for agonist activity at human TLR8 expressed in HEK293 cells to MEC for agonist activity at human TLR7 expressed in HEK293 cells as; assay type: cell-based
Summary of the method: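 Ratio of TLR8 to TLR7 LEC from HEK293 NFκB-luciferase reporter assays. Cells were transiently transfected with TLR7 or TLR8 construct plus NFκB-luc and treated with compound for 6 h at 37°C. LEC is the lowest concentration with signal at least two-fold above the assay SD, from quadruplicate dose-response curves.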

[14] = biological target: T1, Toll-like receptor 7 (Homo sapiens); assay: Agonist activity at TLR7 in human PBMC assessed as suppression of HCV replicon replication in human HuH7 luc/neo cells harboring RNA encoding bicistronic expression construct comprising wild type HCV type 1b NS3-NS5B regions exposed to conditioned media from compound treated PBMCs by luciferase reporter gene assay; assay type: cell-based
Summary of the method: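 PBMCs from buffy coats of at least two donors (Ficoll), in RPMI with 10% human AB serum, 2 x 10^5 cells/well, incubated overnight with compound. Supernatant transferred onto Huh7-luc/neo replicon cells plated the day before (2.2 x 10^3/well). Luciferase read after 24 h. EC50 is the concentration applied to PBMCs giving 50% luciferase reduction. Recombinant IFN-α2a standard.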

Chain of Cytochrome P450 3A4 (P08684 whole entry): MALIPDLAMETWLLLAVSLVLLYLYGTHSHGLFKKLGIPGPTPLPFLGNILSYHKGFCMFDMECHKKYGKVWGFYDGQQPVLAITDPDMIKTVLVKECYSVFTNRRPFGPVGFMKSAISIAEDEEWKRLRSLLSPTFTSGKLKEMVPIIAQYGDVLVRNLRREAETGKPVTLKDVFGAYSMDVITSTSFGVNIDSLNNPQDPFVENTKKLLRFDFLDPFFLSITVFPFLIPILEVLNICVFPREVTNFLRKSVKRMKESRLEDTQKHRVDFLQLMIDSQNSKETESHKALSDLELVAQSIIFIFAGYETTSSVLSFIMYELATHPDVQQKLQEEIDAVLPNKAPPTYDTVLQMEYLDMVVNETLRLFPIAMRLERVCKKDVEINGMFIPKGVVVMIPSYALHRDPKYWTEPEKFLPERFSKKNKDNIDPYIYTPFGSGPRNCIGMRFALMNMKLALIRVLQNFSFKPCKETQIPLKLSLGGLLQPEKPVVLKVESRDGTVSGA
Chain of Cytochrome P450 2D6 (P10635 whole entry): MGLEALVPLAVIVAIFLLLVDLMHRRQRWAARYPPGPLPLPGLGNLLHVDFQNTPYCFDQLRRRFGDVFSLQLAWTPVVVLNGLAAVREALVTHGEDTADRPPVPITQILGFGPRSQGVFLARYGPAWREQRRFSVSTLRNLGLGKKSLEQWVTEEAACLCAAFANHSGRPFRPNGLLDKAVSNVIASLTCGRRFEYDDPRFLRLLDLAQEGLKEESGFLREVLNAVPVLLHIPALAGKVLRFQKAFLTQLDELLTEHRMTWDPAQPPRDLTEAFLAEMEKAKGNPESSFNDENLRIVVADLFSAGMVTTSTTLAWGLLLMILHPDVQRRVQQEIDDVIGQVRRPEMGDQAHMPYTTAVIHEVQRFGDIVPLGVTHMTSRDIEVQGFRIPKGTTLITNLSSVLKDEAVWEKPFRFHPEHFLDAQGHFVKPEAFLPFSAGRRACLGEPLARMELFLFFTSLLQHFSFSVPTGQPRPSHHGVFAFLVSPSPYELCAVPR

SMILES	Tmax [1] [min]	Cmax [2] [ng/mL]	Cmax [3] [ng/g]	AUC(0-t) [4] [ng·h/mL]	AUClast [5] [ng·h/g]	clearance [6] [mL/min/kg]	Cmax [7] [ng/mL]	bioavailability [8] [%]	metabolised at 0.25 h, 1 µM [9] [%]	Kp [10]	AUC(0-t) [11] [ng·h/mL]	metabolised at 0.25 h, 1 µM [12] [%]	MEC [13] [µM]	IC50 (Cytochrome P450 3A4) [µM]	IC50 (Cytochrome P450 2C8) [µM]	IC50 (Cytochrome P450 2D6) [µM]	Ratio (Homo sapiens)	MEC [14] [µM]
CCCCNc1nc(N)nc2ccccc12	30	33	2030	56	6450	163	583	5.4	95	> 100	1520	90	0.17	–	–	–	–	–
CCCCNc1nc(N)nc2cccc(OCc3ccccc3OC)c12	–	–	–	–	–	–	–	–	–	–	–	48	0.27	> 10	> 10	> 10	90	0.33
CCCCNc1nc(N)nc2cccc(OCc3nccc(OC)c3OC)c12	–	–	–	–	–	–	–	–	–	–	–	37	0.03	9.9	> 10	> 10	–	0.034
CCCCNc1nc(N)nc2cccc(C(=O)NCc3ccccc3)c12	–	–	–	–	–	–	–	–	–	–	–	28	0.06	> 10	> 10	6.6	–	0.03
CCCCNc1nc(N)nc2cccc(C(=O)N[C@H](C)c3ccccc3)c12	–	–	–	–	–	–	–	–	–	–	–	32	2.29	> 10	> 10	> 10	–	> 25
CCCCNc1nc(N)nc2cccc(C(=O)NC)c12	–	–	–	–	–	–	–	–	–	–	–	23	0.35	> 10	> 10	> 10	–	0.15
CCCCNc1nc(N)nc2cccc(C(=O)N(C)Cc3ccccc3)c12	30	9	369	37	1064	55	209	1.2	99	30	621	98	0.53	8.5	> 10	5.6	–	0.27
CCCCNc1nc(N)nc2cccc(OCc3cccnc3)c12	–	–	–	–	–	–	–	–	–	–	–	44	0.03	6.7	> 10	> 10	–	0.011
CCCCNc1nc(N)nc2cccc(OCc3ccccn3)c12	–	–	–	–	–	–	–	–	–	–	–	60	0.49	> 10	> 10	> 10	–	0.043
CCCCNc1nc(N)nc2cccc(C(=O)N[C@@H](C)c3ccccc3)c12	240	87	4930	439	15841	–	276	20	54	36	902	31	0.09	> 10	> 10	> 10	> 250	0.14
CCCCNc1nc(N)nc2cccc(C(=O)NC(C)C)c12	–	–	–	–	–	–	–	–	–	–	–	14	2.05	> 10	> 10	> 10	–	0.56
CCCCNc1nc(N)nc2cccc(OCc3ccc(CO)cc3OC)c12	–	–	–	–	–	–	–	–	–	–	–	43	0.03	> 10	> 10	4.4	> 200	0.018
CCCCNc1nc(N)nc2cccc(OCc3ccccc3)c12	–	–	–	–	–	–	–	–	–	–	–	11	0.16	–	> 10	5.7	10	0.04
